Assay results: PMC5004525 (Pharmacognosy Research, 2016)
“Also recorded” adds a separate entry of the source.

Experiments:
Format in all cases: biochemical
[1] = biological target: rat liver glutathione transferase enzyme; test: Inhibition of rat liver GST
Method in brief: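 Rat liver cytosol was the 100,000 ×g 60 min supernatant, taken after a 12,500 ×g spin of homogenate in 67 mM phosphate, pH 7.4, with 1.15% KCl. Assay used 0.125 mg/mL cytosol, 0.1 M potassium phosphate pH 6.5, 0.001 M GSH and CDNB, read at 340 nm for 5 min. Blanks used cytosol heat-denatured at 60°C for 20 min.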

[2] = test system: rat liver UDP-glucuronosyltransferase enzyme (rat liver microsomes); test: Inhibition of rat liver UGT in rat liver microsomes; conditions: up to the highest concentration investigated
[3] = biological target: human glutathione transferase Pi-1 (hGSTP1) (Homo sapiens, UniProt P09211); test: Inhibition of human GST Pi-1
Method in brief: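 Purified recombinant human GSTP1 (0.003 mg/mL) in 0.1 M potassium phosphate, pH 6.5, with 0.001 M GSH and CDNB as substrate. Test compounds were tested at 0.01–500 µM and extracts at 0.01–1000 µg/mL. CDNB–GSH conjugation was read at 340 nm over 20 min. The blank replaced enzyme with buffer. Activity is expressed as percent of no-inhibitor control, 5 replicates.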

[4] = biological target: T1, human recombinant UGT2B7 (Homo sapiens, UniProt P16662); test: UGT-Glo luminescent inhibition assay, human recombinant UGT2B7; conditions: human recombinant enzyme
T1 sequence (P16662 24-529): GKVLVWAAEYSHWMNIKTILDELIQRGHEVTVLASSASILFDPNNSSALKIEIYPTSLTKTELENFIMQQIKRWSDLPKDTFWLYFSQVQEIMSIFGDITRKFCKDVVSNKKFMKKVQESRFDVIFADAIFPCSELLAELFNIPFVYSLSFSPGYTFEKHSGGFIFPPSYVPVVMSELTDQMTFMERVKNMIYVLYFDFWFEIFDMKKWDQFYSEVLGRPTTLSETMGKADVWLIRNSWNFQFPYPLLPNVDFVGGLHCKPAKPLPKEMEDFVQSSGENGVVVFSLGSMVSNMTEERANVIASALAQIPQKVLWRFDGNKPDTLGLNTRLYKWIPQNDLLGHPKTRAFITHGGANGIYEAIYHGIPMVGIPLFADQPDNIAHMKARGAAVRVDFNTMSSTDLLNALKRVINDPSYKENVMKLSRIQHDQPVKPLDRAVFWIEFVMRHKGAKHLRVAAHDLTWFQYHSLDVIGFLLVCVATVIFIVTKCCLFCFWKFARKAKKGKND

[5] = biological target: T2, human recombinant UGT1A1 (Homo sapiens, UniProt P22309); test: UGT-Glo luminescent inhibition assay, human recombinant UGT1A1
T2 sequence (P22309 26-533): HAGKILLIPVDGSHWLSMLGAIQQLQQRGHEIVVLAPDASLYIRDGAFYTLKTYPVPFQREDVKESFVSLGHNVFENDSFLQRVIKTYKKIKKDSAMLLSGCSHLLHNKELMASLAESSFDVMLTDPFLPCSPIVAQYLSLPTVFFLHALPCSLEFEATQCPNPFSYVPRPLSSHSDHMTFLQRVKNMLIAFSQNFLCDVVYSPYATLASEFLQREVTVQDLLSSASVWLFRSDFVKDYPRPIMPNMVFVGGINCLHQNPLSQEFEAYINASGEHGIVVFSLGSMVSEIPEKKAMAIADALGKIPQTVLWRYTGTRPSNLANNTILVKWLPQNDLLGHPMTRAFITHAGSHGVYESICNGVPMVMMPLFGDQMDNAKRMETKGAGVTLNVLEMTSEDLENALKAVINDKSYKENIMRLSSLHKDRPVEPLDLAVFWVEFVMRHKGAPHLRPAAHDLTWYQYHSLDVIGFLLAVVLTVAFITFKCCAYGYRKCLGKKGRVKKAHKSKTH
Method in brief: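 UGT-Glo luminescent assay at 37°C with 0.1 mg/mL UGT supersomes, 20 µM multienzyme substrate and 4 mM UDPGA. Incubation was 90 min for UGT1A1 and 60 min for UGT2B7. Reactions were stopped with luciferin detection reagent plus D-cysteine for 20 min at room temperature, then luminescence read. Control microsomes lacking UGT served as negative control. Extracts were tested at 0.1–1000 µg/mL and constituents at 0.02–200 µM. IC50 was fitted by nonlinear regression; three determinations from two experiments.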

human glutathione transferase Pi-1 (hGSTP1), sequence (P09211 2-210 limits assumed): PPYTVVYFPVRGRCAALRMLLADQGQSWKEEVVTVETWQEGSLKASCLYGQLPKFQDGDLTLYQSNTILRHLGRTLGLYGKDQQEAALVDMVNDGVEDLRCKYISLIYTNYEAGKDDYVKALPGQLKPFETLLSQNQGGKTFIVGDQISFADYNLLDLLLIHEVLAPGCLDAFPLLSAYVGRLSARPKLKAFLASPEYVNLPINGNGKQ

| IC50, rat liver GST ([1]; CDNB substrate, mean ± SEM, n = 5) [µg/mL] | inhibition of rat liver UGT enzyme activity (in words) [2] | inhibition of hGSTP1 (in words) [3] | percentage of inhibition of hGSTP1 activity ([3]; at the highest concentration determined (compounds 500 µM)) [%] | inhibition of UGT1A1 (in words) ([5]; human recombinant enzyme) | inhibition of rat liver GST (in words) [1] | inhibition at 500 µM ([3]; read-out: percentage of inhibition of hGSTP1 activity) [%] | inhibitory effect on UGT1A1 compared to UGT2B7 ([5]; ratio of IC50 values UGT2B7/UGT1A1) [times] | Compound | inhibition of UGT2B7 (in words) [4] |
| --- | --- | --- | --- | --- | --- | --- | --- | --- | --- |
| 4.83 ± 2.29 | – | – | – | – | – | – | – | Tannic acid [reference compound] | – |
| – | did not show any inhibition | did not show inhibition | < 50 | weaker inhibition | very low inhibition or no inhibition | – | – | CC(C)=CCCC(C)c1ccc(C)cc1 (centres unmarked) [Curcumene, curcumene] | did not show any inhibition; also recorded: weaker inhibition |
| – | – | did not show inhibition | – | – | very low inhibition or no inhibition | < 50 | 3 | CC(C)=CCC[C@@H](C)c1ccc(C)c(O)c1 [Xanthorrhizol, xanthorrhizol] | – |
